# ChEMBL document CHEMBL4130626, “α-Arylidene Diacylglycerol-Lactones (DAG-Lactones) as Selective Ras Guanine-Releasing Protein 3 (RasGRP3) Ligands” (J Med Chem, 2018)
# Activity calls are given as the source filed them. The rule behind the calls is not given here.
# Tests used:
# [1] = molecular target: Protein kinase C alpha type (Homo sapiens, UniProt P17252); experiment: Displacement of [3H]PDBu from full length recombinant human PKCalpha expressed in baculovirus expression system after 5 mins by scintillation counting
# Outline: (§1)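 Competition of [3H]PDBu binding by polyethylene glycol precipitation, with 100 µg/ml phosphatidylserine and ≤0.003% Triton X-100, 5 min at 37 °C. Proteins: full-length purified human PKCα, PKCε; full-length RasGRP1; MBP-RasGRP3 from E. coli BL21(DE3) induced with 0.3 mM IPTG 6 h at room temperature. Ki mean ± SEM of ≥2 experiments, triplicate points.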
# [2] = molecular target: T1, RAS guanyl-releasing protein 1 (Homo sapiens) (UniProt O95267); experiment: Displacement of [3H]PDBu from full length MBP-tagged human RasGRP1 expressed in Escherichia coli BL21 (DE3) after 5 mins in presence of phosphatidylserine by scintillation counting; outline: as §1
# T1 sequence (whole entry): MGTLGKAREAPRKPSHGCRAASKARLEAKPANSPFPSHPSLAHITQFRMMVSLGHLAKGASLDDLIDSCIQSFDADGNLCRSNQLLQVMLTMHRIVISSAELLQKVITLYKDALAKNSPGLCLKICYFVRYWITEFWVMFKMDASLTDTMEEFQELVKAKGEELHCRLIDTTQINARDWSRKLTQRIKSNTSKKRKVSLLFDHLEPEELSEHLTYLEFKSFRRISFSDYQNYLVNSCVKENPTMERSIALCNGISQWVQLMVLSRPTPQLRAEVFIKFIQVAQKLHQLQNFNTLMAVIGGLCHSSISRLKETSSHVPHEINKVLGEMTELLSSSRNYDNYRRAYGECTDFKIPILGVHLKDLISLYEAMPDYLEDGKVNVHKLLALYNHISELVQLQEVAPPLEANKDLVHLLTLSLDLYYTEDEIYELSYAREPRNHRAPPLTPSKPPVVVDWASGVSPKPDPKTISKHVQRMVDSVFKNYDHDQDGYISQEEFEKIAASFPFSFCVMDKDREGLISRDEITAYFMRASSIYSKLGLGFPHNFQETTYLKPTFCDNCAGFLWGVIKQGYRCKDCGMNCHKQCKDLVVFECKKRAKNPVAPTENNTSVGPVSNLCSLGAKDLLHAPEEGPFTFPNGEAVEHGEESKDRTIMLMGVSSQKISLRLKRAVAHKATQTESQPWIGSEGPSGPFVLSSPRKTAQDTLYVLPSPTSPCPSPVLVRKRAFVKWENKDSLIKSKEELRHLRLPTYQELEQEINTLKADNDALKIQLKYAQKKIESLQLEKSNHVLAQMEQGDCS
# [3] = molecular target: T2, RAS guanyl-releasing protein 1 (Homo sapiens, UniProt O95267); experiment: Activation of GFP-tagged RasGRP1 (unknown origin) expressed in human LNCAP cells after 30 mins by immunoblot method; assay type: cell-based
# T2 sequence (O95267 whole entry): T1 sequence (whole entry)
# Outline: (§2)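 Cells expressing GFP-RasGRP1/3 (HEK293 or LNCaP, 48 h after plating, transfected; expression checked by fluorescence 24-48 h later) or Ramos with endogenous RasGRP3 treated with half-log increasing concentrations (max 10 µM), 1000 nM PMA or DMSO, 37 °C, 30 min, 5% CO2. RasGTP by Raf1 RBD bead pulldown and anti-Pan-Ras immunoblot; pERK by western blot. Band intensities normalized to 1000 nM PMA; EC50 from n = 3.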
# [4] = molecular target: T3, Ras guanyl-releasing protein 3 (Homo sapiens, UniProt Q8IV61); experiment: Activation of RasGRP3 in human Ramos cells after 30 mins by immunoblot method; assay type: cell-based; outline: as §2
# T3 sequence (Q8IV61 whole entry): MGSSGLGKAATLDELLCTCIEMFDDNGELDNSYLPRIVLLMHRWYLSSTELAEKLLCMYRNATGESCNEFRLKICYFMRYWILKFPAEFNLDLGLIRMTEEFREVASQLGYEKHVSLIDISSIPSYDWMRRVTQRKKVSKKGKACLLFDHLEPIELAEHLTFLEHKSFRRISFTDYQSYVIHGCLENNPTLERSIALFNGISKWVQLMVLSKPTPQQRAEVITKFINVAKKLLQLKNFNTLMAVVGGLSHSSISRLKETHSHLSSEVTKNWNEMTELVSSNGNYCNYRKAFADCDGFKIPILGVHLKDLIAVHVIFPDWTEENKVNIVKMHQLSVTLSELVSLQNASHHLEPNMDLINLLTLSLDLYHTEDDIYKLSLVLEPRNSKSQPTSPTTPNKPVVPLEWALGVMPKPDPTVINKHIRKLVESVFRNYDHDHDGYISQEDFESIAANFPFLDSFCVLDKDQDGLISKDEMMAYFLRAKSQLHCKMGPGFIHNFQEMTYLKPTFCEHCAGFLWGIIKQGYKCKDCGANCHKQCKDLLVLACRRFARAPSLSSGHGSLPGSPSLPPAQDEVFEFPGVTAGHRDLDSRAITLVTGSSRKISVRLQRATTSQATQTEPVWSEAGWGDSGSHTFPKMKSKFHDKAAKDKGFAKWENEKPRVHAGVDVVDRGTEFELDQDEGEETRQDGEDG
# [5] = molecular target: T4, Protein kinase C delta type (Homo sapiens, UniProt Q05655); experiment: Activation of PKCdelta (unknown origin) expressed in human LNCAP cells harboring GFP-tagged RasGRP3 assessed as phosphorylation at ser299 residues after 30 mins by immunoblot method; assay type: cell-based
# Outline: (§3)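 PKCδ activation read as phospho-S299 on western blots of lysates (50 µg protein, 10% SDS-PAGE, milk blocking, anti-PKCδS299 overnight). Cells: GFP-RasGRP1/3-transfected HEK293 or LNCaP, or Ramos, treated 30 min at 37 °C with half-log doses (maximum 10 µM), 1000 nM PMA or DMSO. Scanned intensities normalized to 1000 nM PMA; EC50 mean ± SEM, n = 3; values above 10 µM extrapolated.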
# [6] = molecular target: T4, Protein kinase C delta type; experiment: Activation of PKCdelta in human Ramos cells expressing RasGRP3 assessed as phosphorylation at ser299 residues after 30 mins by immunoblot method; assay type: cell-based; outline: as §3
# Homo sapiens [7] = organism: Homo sapiens; experiment: Selectivity ratio of EC50 for PKCdelta in human Ramos cells expressing RasGRP3 to EC50 for RasGRP3 in human Ramos cells; assay type: cell-based
# Homo sapiens [8] = organism: Homo sapiens; experiment: Selectivity ratio of EC50 for PKCdelta (unknown origin) expressed in HEK293 cells harboring GFP-tagged RasGRP3 to EC50 for GFP-tagged RasGRP3 (unknown origin) expressed in HEK293 cells assessed as ERK1/2 phosphorylation; assay type: cell-based
# Homo sapiens [9] = organism: Homo sapiens; experiment: Selectivity ratio of EC50 for PKCdelta (unknown origin) expressed in human LNCAP cells harboring GFP-tagged RasGRP3 to EC50 for GFP-tagged RasGRP3 (unknown origin) expressed in human LNCAP cells assessed as ERK1/2 phosphorylation; assay type: cell-based
# Homo sapiens [10] = organism: Homo sapiens; experiment: Selectivity ratio of EC50 for PKCdelta in human Ramos cells expressing RasGRP3 to EC50 for RasGRP3 in human Ramos cells assessed as ERK1/2 phosphorylation; assay type: cell-based
# [11] = molecular target: T5, Ras guanyl-releasing protein 3 (Homo sapiens) (UniProt Q8IV61); experiment: Displacement of [3H]PDBu from full length MBP-tagged human RasGRP3 expressed in Escherichia coli BL21 (DE3) after 5 mins in presence of phosphatidylserine by scintillation counting; outline: as §1
# T5 sequence (whole entry): T3 sequence (Q8IV61 whole entry)
# T4 sequence (Q05655 whole entry): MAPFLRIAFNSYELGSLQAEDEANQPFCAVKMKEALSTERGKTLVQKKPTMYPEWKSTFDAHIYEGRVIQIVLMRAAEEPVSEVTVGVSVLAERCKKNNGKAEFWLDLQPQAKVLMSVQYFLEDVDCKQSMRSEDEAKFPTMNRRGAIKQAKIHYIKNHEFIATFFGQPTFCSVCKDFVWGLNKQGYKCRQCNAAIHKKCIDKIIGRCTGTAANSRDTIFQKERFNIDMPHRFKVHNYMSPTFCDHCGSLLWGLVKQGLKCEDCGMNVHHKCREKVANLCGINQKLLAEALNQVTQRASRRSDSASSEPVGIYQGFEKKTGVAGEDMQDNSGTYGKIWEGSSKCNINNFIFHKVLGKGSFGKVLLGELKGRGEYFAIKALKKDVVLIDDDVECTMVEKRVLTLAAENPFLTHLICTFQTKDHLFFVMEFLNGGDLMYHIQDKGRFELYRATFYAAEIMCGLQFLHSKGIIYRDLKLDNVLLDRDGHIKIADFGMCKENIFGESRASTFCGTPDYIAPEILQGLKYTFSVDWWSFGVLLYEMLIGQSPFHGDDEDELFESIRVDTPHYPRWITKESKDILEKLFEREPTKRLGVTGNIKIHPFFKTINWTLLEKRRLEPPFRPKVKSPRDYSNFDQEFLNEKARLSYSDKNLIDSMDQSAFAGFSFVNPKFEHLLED
structure (smiles),measurement,setting,value
Cn1cc(/C=C2\CC(CO)(COC(=O)C(C)(C)C)OC2=O)c2ccccc21 (stereo unspecified),Ki,[1],127 nM
same,inhibition,[2],Active
same,EC50,[3],970 nM
same,EC50,[4],860 nM
same,EC50,[5],8280 nM
same,EC50,[6],24600 nM
same,Ratio EC50,Homo sapiens [7],28.6
same,Ratio EC50,Homo sapiens [8],3.6
same,Ratio EC50,Homo sapiens [9],2.8
same,Ratio EC50,Homo sapiens [10],4
same,inhibition,[11],Active
